Active and inactive are the calls of the source. No cut-off for these calls is given here.
Assays:
Aspergillus fumigatus [1] = assay: Antifungal activity against Aspergillus fumigatus Af293 assessed as abnormal hyphal growth by CLSI method; assay type: functional; conditions: read-out: MEC
Method in brief: (§1)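 MEC by CLSI broth microdilution in RPMI 1640. Conidia were incubated with or without drug for 48 h at 37°C, in triplicate.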

Aspergillus fumigatus [2] = assay: Antifungal activity against cnaA deficient Aspergillus fumigatus Af293 assessed as abnormal hyphal growth by CLSI method; assay type: functional; conditions: read-out: MEC; method in brief: as §1
Aspergillus fumigatus [3] = assay: Antifungal activity against Aspergillus fumigatus Af293 expressing cnaA gene assessed as abnormal hyphal growth by CLSI method; assay type: functional; conditions: read-out: MEC; method in brief: as §1
Aspergillus fumigatus [4] = assay: Antifungal activity against crzA deficient Aspergillus fumigatus Af293 assessed as abnormal hyphal growth by CLSI method; assay type: functional; conditions: read-out: MEC; method in brief: as §1
Aspergillus fumigatus [5] = assay: Antifungal activity against Aspergillus fumigatus Af293 expressing crzA gene assessed as abnormal hyphal growth by CLSI method; assay type: functional; conditions: read-out: MEC; method in brief: as §1
Aspergillus fumigatus [6] = assay: Antifungal activity against Aspergillus fumigatus H237 assessed as abnormal hyphal growth by CLSI method; assay type: functional; conditions: read-out: MEC; method in brief: as §1
Aspergillus fumigatus [7] = assay: Antifungal activity against rasA deficient Aspergillus fumigatus H237 assessed as abnormal hyphal growth by CLSI method; assay type: functional; conditions: read-out: MEC; method in brief: as §1
Aspergillus fumigatus [8] = assay: Antifungal activity against Aspergillus fumigatus H237 expressing rasA gene assessed as abnormal hyphal growth by CLSI method; assay type: functional; conditions: read-out: MEC; method in brief: as §1
Aspergillus fumigatus [9] = assay: Antifungal activity against Aspergillus fumigatus H237 expressing dominant-active rasA gene assessed as abnormal hyphal growth by CLSI method; assay type: functional; conditions: read-out: MEC; method in brief: as §1
Aspergillus fumigatus [10] = assay: Antifungal activity against rasA deficient Aspergillus fumigatus H237 assessed as decrease in 1, 3-beta-D-glucan cell wall content at 1 ug/ml by aniline blue assay; assay type: functional, organism-based
Method in brief: (§2)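 10⁶ conidia/ml were grown in RPMI 1640 with or without drug for 48 h at 37°C, 250 rpm. Hyphae were washed in 0.1 M NaOH and lyophilized. 5 mg was taken into 1 M NaOH, sonicated and heated at 52°C for 30 min. Aniline blue mix (pH 9.5) was added for 30 min at 52°C. Fluorescence was read at ex 405/em 460 nm against a curdlan standard curve. Results are % change in RFU/mg versus untreated wild type, from five independent experiments.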

Aspergillus fumigatus [11] = assay: Antifungal activity against cnaA deficient Aspergillus fumigatus Af293 assessed as decrease in 1, 3-beta-D-glucan cell wall content at 1 ug/ml by aniline blue assay; assay type: functional, organism-based; method in brief: as §2
Aspergillus fumigatus [12] = assay: Antifungal activity against crzA deficient Aspergillus fumigatus Af293 assessed as decrease in 1, 3-beta-D-glucan cell wall content at 1 ug/ml by aniline blue assay; assay type: functional, organism-based; method in brief: as §2
Aspergillus fumigatus [13] = assay: Antifungal activity against Aspergillus fumigatus Af293 assessed as decrease in 1, 3-beta-D-glucan cell wall content at 1 ug/ml after 48 hrs by aniline blue assay; assay type: functional, organism-based; method in brief: as §2
Aspergillus fumigatus [14] = assay: Antifungal activity against Aspergillus fumigatus H237 assessed as decrease in 1, 3-beta-D-glucan cell wall content at 1 ug/ml after 48 hrs by aniline blue assay; assay type: functional, organism-based; method in brief: as §2
Aspergillus fumigatus [15] = assay: Antifungal activity against Aspergillus fumigatus H237 expressing dominant-active rasA assessed as decrease in 1, 3-beta-D-glucan cell wall content at 1 ug/ml after 48 hrs by aniline blue assay; assay type: functional, organism-based; method in brief: as §2
Candida albicans [16] = assay: Antifungal activity against Candida albicans SC5314 assessed as decrease in chitin cell wall content at 4 ug/ml after 48 hrs; assay type: functional, organism-based
Aspergillus fumigatus [17] = assay: Antifungal activity against cnaA deficient Aspergillus fumigatus Af293 assessed as increase in chitin cell wall content at 1 to 16 ug/ml after 48 hrs; assay type: functional, organism-based
Method in brief: (§3)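 Nikkomycin Z dose series from 0 to 16 μg/ml, added to cultures of 10⁶ conidia/ml in RPMI 1640 for 48 h at 37°C, 250 rpm. Chitin was assayed on 5 mg of lyophilized mycelium by KOH hydrolysis at 130°C, then MBTH colorimetry at A650 against a glucosamine standard. Output is glucosamine equivalents (μg/ml), from biological triplicate.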

Aspergillus fumigatus [18] = assay: Antifungal activity against crzA deficient Aspergillus fumigatus Af293 assessed as increase in chitin cell wall content at 1 to 16 ug/ml after 48 hrs; assay type: functional, organism-based; method in brief: as §3
Aspergillus fumigatus [19] = assay: Antifungal activity against rasA deficient Aspergillus fumigatus H237 assessed as increase in chitin cell wall content at 1 to 16 ug/ml after 48 hrs; assay type: functional, organism-based; method in brief: as §3
Aspergillus fumigatus [20] = assay: Antifungal activity against Aspergillus fumigatus H237 expressing dominant-active rasA assessed as increase in chitin cell wall content at 1 to 16 ug/ml after 48 hrs; assay type: functional, organism-based; method in brief: as §3
Aspergillus fumigatus [21] = assay: Antifungal activity against cnaA deficient Aspergillus fumigatus Af293 assessed as increase in chitin cell wall content at 16 ug/ml after 48 hrs; assay type: functional, organism-based; method in brief: as §3
Aspergillus fumigatus [22] = assay: Antifungal activity against crzA deficient Aspergillus fumigatus Af293 assessed as increase in chitin cell wall content at 16 ug/ml after 48 hrs; assay type: functional, organism-based; method in brief: as §3
Aspergillus fumigatus [23] = assay: Antifungal activity against rasA deficient Aspergillus fumigatus H237 assessed as increase in chitin cell wall content at 16 ug/ml after 48 hrs; assay type: functional, organism-based; method in brief: as §3
Aspergillus fumigatus [24] = assay: Antifungal activity against Aspergillus fumigatus H237 expressing dominant-active rasA assessed as increase in chitin cell wall content at 16 ug/ml after 48 hrs; assay type: functional, organism-based; method in brief: as §3
Aspergillus fumigatus [25] = assay: Antifungal activity against Aspergillus fumigatus H237 assessed as FICI in combination with caspofungin
Aspergillus fumigatus [26] = assay: Antifungal activity against Aspergillus fumigatus Af293 assessed as FICI in combination with caspofungin
Aspergillus fumigatus [27] = assay: Antifungal activity against rasA deficient Aspergillus fumigatus H237 assessed as FICI in combination with caspofungin
Aspergillus fumigatus [28] = assay: Antifungal activity against cnaA deficient Aspergillus fumigatus Af293 assessed as FICI in combination with caspofungin
Aspergillus fumigatus [29] = assay: Antifungal activity against crzA deficient Aspergillus fumigatus Af293 assessed as FICI in combination with caspofungin
Aspergillus fumigatus [30] = assay: Antifungal activity against Aspergillus fumigatus H237 expressing rasA gene assessed as FICI in combination with caspofungin
Aspergillus fumigatus [31] = assay: Antifungal activity against Aspergillus fumigatus Af293 expressing cnaA gene assessed as FICI in combination with caspofungin
Aspergillus fumigatus [32] = assay: Antifungal activity against Aspergillus fumigatus Af293 expressing crzA gene assessed as FICI in combination with caspofungin
Aspergillus fumigatus [33] = assay: Antifungal activity against Aspergillus fumigatus H237 expressing dominant-active rasA gene assessed as FICI in combination with caspofungin
Aspergillus fumigatus [34] = assay: Antifungal activity against cnaA deficient Aspergillus fumigatus Af293 assessed as inhibition of hyphal growth at germling stage at 1 ug/ml by CLSI method; assay type: functional, organism-based
Method in brief: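 Conidia were grown as for CLSI susceptibility testing in RPMI 1640 with or without echinocandin (1 μg/ml) for 48 h at 37°C. Hyphal morphology was then examined by bright-field microscopy.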

Aspergillus fumigatus [35] = assay: Antifungal activity against rasA deficient Aspergillus fumigatus H237 assessed as increase in chitin cell wall content at 1 ug/ml; assay type: functional, organism-based
Method in brief: (§4)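 Cultures were grown at 10⁶ conidia/ml in RPMI 1640 with 1 μg/ml drug (single agent or combination) for 48 h at 37°C, 250 rpm. 5 mg of lyophilized mycelium was digested in saturated KOH at 130°C for 1 h, then ethanol-precipitated. Glucosamine was measured by nitrous acid deamination and MBTH/FeCl₃ colour, A650, against a 10 μg/ml glucosamine standard. Output is glucosamine equivalents (μg/ml), from biological triplicate.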

Aspergillus fumigatus [36] = assay: Antifungal activity against Aspergillus fumigatus H237 expressing dominant-active rasA assessed as increase in chitin cell wall content at 1 ug/ml; assay type: functional, organism-based; method in brief: as §4
Aspergillus fumigatus [37] = assay: Antifungal activity against Aspergillus fumigatus Af293 assessed as increase in chitin cell wall content at 1 ug/ml after 48 hrs; assay type: functional, organism-based; method in brief: as §4
Aspergillus fumigatus [38] = assay: Antifungal activity against Aspergillus fumigatus H237 assessed as increase in chitin cell wall content at 1 ug/ml after 48 hrs; assay type: functional, organism-based; method in brief: as §4
Aspergillus fumigatus [39] = assay: Antifungal activity against cnaA deficient Aspergillus fumigatus Af293 assessed as increase in chitin cell wall content at 1 ug/ml; assay type: functional, organism-based; method in brief: as §4
Aspergillus fumigatus [40] = assay: Antifungal activity against crzA deficient Aspergillus fumigatus Af293 assessed as increase in chitin cell wall content at 1 ug/ml; assay type: functional, organism-based; method in brief: as §4
Candida albicans [41] = assay: Antifungal activity against Candida albicans SC5314 assessed as increase in chitin cell wall content at 0.125 ug/ml; assay type: functional
Aspergillus fumigatus [42] = assay: Antifungal activity against Aspergillus fumigatus Af293 assessed as increase in calcofluor white staining og conidia at 1 ug/ml after 16 hrs by fluorescence microscopy; assay type: functional, organism-based
Method in brief: (§5)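 10³ conidia/ml were grown on coverslips in RPMI 1640 with or without 1 μg/ml drug for 16 h at 37°C. Coverslips were stained with calcofluor white for 5 min at room temperature, rinsed and mounted. Fluorescence microscopy used a UV exposure fixed at 25 ms, set on the untreated wild type.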

Aspergillus fumigatus [43] = assay: Antifungal activity against cnaA deficient Aspergillus fumigatus Af293 assessed as increase in calcofluor white staining og conidia at 1 ug/ml after 16 hrss by fluorescence microscopy; assay type: functional, organism-based; method in brief: as §5
Aspergillus fumigatus [44] = assay: Antifungal activity against crzA deficient Aspergillus fumigatus Af293 assessed as increase in calcofluor white staining og conidia at 1 ug/ml after 16 hrss by fluorescence microscopy; assay type: functional, organism-based; method in brief: as §5

| SMILES | minimal effective concentration (Aspergillus fumigatus [1]) | minimal effective concentration (Aspergillus fumigatus [2]) | minimal effective concentration (Aspergillus fumigatus [3]) | minimal effective concentration (Aspergillus fumigatus [4]) | minimal effective concentration (Aspergillus fumigatus [5]) | minimal effective concentration (Aspergillus fumigatus [6]) | minimal effective concentration (Aspergillus fumigatus [7]) | minimal effective concentration (Aspergillus fumigatus [8]) | minimal effective concentration (Aspergillus fumigatus [9]) | Activity (Aspergillus fumigatus [10]) | Activity (Aspergillus fumigatus [11]) | Activity (Aspergillus fumigatus [12]) | Activity (Aspergillus fumigatus [13]) | Activity (Aspergillus fumigatus [14]) | Activity (Aspergillus fumigatus [15]) | further results |
| --- | --- | --- | --- | --- | --- | --- | --- | --- | --- | --- | --- | --- | --- | --- | --- | --- |
| C[C@@H]([C@H](N)C(=O)N[C@H](C(=O)O)[C@H]1O[C@@H](n2ccc(=O)[nH]c2=O)[C@H](O)[C@@H]1O)[C@H](O)c1ccc(O)cn1 [NIKKOMYCIN] | 2 µg/mL | 0.125 µg/mL | 2 µg/mL | 0.5 µg/mL | 4 µg/mL | 4 µg/mL | 0.5 µg/mL | 2 µg/mL | 4 µg/mL | inactive | inactive | inactive | Active | Active | inactive | Activity (Candida albicans [16]): Active; Activity (Aspergillus fumigatus [17]): inactive; Activity (Aspergillus fumigatus [18]): inactive; Activity (Aspergillus fumigatus [19]): inactive; Activity (Aspergillus fumigatus [20]): inactive; Activity (Aspergillus fumigatus [21]): inactive; Activity (Aspergillus fumigatus [22]): inactive; Activity (Aspergillus fumigatus [23]): inactive; Activity (Aspergillus fumigatus [24]): inactive; fractional inhibitory concentration index (FICI) (Aspergillus fumigatus [25]): 0.16; fractional inhibitory concentration index (FICI) (Aspergillus fumigatus [26]): 0.09; fractional inhibitory concentration index (FICI) (Aspergillus fumigatus [27]): 0.03; fractional inhibitory concentration index (FICI) (Aspergillus fumigatus [28]): 0.19; fractional inhibitory concentration index (FICI) (Aspergillus fumigatus [29]): 0.13; fractional inhibitory concentration index (FICI) (Aspergillus fumigatus [30]): 0.09; fractional inhibitory concentration index (FICI) (Aspergillus fumigatus [31]): 0.09; fractional inhibitory concentration index (FICI) (Aspergillus fumigatus [32]): 0.16; fractional inhibitory concentration index (FICI) (Aspergillus fumigatus [33]): 0.5 |
| CC[C@H](C)C[C@H](C)CCCCCCCCC(=O)N[C@H]1C[C@@H](O)[C@@H](NCCN)NC(=O)[C@@H]2[C@@H](O)CCN2C(=O)[C@H]([C@H](O)CCN)NC(=O)[C@H]([C@H](O)[C@@H](O)c2ccc(O)cc2)NC(=O)[C@@H]2C[C@@H](O)CN2C(=O)[C@H]([C@@H](C)O)NC1=O [CASPOFUNGIN] | 1 µg/mL | 0.25 µg/mL | 1 µg/mL | 0.5 µg/mL | 1 µg/mL | 1 µg/mL | 8 µg/mL | 1 µg/mL | 0.25 µg/mL | Active | Active | Active | Active | Active | Active | Activity (Aspergillus fumigatus [34]): Active; Activity (Aspergillus fumigatus [35]): Active; Activity (Aspergillus fumigatus [36]): Active; Activity (Aspergillus fumigatus [37]): Active; Activity (Aspergillus fumigatus [38]): Active; Activity (Aspergillus fumigatus [39]): inactive; Activity (Aspergillus fumigatus [40]): inactive; fold change (FC) (Candida albicans [41]): 2; Activity (Aspergillus fumigatus [42]): inactive; Activity (Aspergillus fumigatus [43]): inactive; Activity (Aspergillus fumigatus [44]): Active |

Reference: ChEMBL document CHEMBL1649120, “Differential effects of inhibiting chitin and 1,3-{beta}-D-glucan synthesis in ras and calcineurin mutants of Aspergillus fumigatus” (2009)
